For assay [1], the target named is Histone deacetylase (HDAC1 and HDAC2) (Homo sapiens, UniProt Q13547+Q92769). The assay can be described thus: Inhibition of HDAC1/2 from human HeLa cells nuclear extract by cell free fluorimetric assay. It counts as cell-based.
Another assay deals with SK-MES-1. Kind of assay: Cytotoxicity against human SKMES1 cells after 72 hrs by trypan blue exclusion assay. Type of assay: functional, cell-based. As to conditions: SK-MES-1, 72 h.
Another assay deals with HMEC. Kind of assay: Cytotoxicity against HMEC after 72 hrs by trypan blue exclusion assay. It counts as ADME, cell-based. The settings on record: Homo sapiens.
The target of a further assay is T1, Histone deacetylase 8 (Homo sapiens, UniProt Q9BY41).
T1 sequence (Q9BY41 whole entry): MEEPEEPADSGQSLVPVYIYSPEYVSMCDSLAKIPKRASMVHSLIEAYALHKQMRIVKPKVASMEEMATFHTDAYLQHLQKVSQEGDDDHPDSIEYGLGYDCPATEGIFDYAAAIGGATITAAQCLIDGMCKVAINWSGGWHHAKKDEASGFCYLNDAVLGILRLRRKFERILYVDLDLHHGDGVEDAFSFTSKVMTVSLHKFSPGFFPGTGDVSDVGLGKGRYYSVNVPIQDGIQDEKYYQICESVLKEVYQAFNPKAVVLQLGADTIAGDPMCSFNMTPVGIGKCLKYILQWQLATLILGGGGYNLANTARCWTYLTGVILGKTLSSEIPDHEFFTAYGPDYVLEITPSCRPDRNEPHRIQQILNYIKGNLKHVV
Kind of assay: Inhibition of HDAC8 from human HeLa cells nuclear extract by cell free fluorimetric assay.

Another assay concerns NCI-H69. The assay can be described thus: Cytotoxicity against human NCI-H69 cells after 72 hrs by trypan blue exclusion assay. As to conditions: NCI-H69, 72 h. Type of assay: functional, cell-based.
For a further assay, the system named is DU-145. Kind of assay: Cytotoxicity against human DU145 cells after 72 hrs by trypan blue exclusion assay. It counts as functional, cell-based. The settings on record: DU-145, 72 h. Summed up:
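DU-145 prostate cancer cells kept in recommended complete medium at 37 °C, 5% CO₂, passaged 24 h before dosing. Compounds taken from 10 mM DMSO stocks and diluted in DMSO plus fresh medium, final DMSO 0.1%; control wells got fresh medium only. Viability read by trypan blue staining after 72 h. EC₅₀ = concentration giving 50% loss of viability, from duplicate of four simultaneous experiments.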

Assay [2] in a line: Cytotoxicity against human primary lung fibroblasts after 72 hrs by trypan blue exclusion assay. Type of assay: ADME, cell-based. The settings on record: Fibroblast.

pEC50, pIC50: −log10 of the molar value.

With `CC[C@H]1OC(=O)[C@H](C)[C@@H](O[C@H]2C[C@@](C)(OC)[C@@H](O)[C@H](C)O2)[C@H](C)[C@@H](O[C@@H]2O[C@H](C)C[C@H](N(C)Cc3ccc(-c4cn(CCCCCC(=O)NO)nn4)cc3)[C@H]2O)[C@](C)(O)C[C@@H](C)CN(C)[C@H](C)[C@@H](O)[C@]1(C)O`, the IC50 in assay [1] stood at 0.0916 µM. Also, the pEC50 is 5.75 in the assay on SK-MES-1; < 5.00 in the assay with HMEC; 5.72 in the assay with NCI-H69; 5.84 with DU-145; < 5.00 in assay [2]. The pIC50 on Histone deacetylase 8 was 5.33.
`CC[C@H]1OC(=O)[C@H](C)[C@@H](O[C@H]2C[C@@](C)(OC)[C@@H](O)[C@H](C)O2)[C@H](C)[C@@H](O[C@@H]2O[C@H](C)C[C@H](N(C)Cc3ccc(-c4cn(CCCCCCCCCC(=O)NO)nn4)cc3)[C@H]2O)[C@](C)(OC)C[C@@H](C)C(=O)[C@H](C)[C@@H](O)[C@]1(C)O` yielded an IC50 in assay [1] of 0.2234 µM.
Regarding `CC[C@H]1OC(=O)[C@H](C)[C@@H](O[C@H]2C[C@@](C)(OC)[C@@H](O)[C@H](C)O2)[C@H](C)[C@@H](O[C@@H]2O[C@H](C)C[C@H](N(C)Cc3ccc(-c4cn(CCCCCCCC(=O)NO)nn4)cc3)[C@H]2O)[C@](C)(O)C[C@@H](C)CN(C)[C@H](C)[C@@H](O)[C@]1(C)O`, the IC50 in assay [1] was 0.0589 µM. Moreover, the pEC50 with SK-MES-1 was 5.31; with HMEC, < 5.00; in the assay on NCI-H69, 5.34; in the assay with DU-145 it was 5.23; in assay [2], < 5.00. For the same compound, the pIC50 against Histone deacetylase 8 was 5.15.
As for `CC[C@H]1OC(=O)[C@H](C)[C@@H](O)[C@H](C)[C@@H](O[C@@H]2O[C@H](C)C[C@H](N(C)Cc3ccc(-c4cn(CCCCCC(=O)NO)nn4)cc3)[C@H]2O)[C@](C)(O)C[C@@H](C)CN(C)[C@H](C)[C@@H](O)[C@]1(C)O`, the IC50 in assay [1] turned out to be 0.0888 µM. The pEC50 is 5.77 in the assay with SK-MES-1; < 5.00 in the assay on HMEC; 5.75 with NCI-H69; 5.91 in the assay with DU-145; < 5.00 in assay [2]. In addition, the negative-log IC50 (pIC50) against Histone deacetylase 8 was 5.43.
In assay [1], `CC[C@H]1OC(=O)[C@H](C)[C@@H](O[C@H]2C[C@@](C)(OC)[C@@H](O)[C@H](C)O2)[C@H](C)[C@@H](O[C@@H]2O[C@H](C)C[C@H](N(C)Cc3ccc(-c4cn(CCCCCCCCCC(=O)NO)nn4)cc3)[C@H]2O)[C@](C)(O)C[C@@H](C)CN(C)[C@H](C)[C@@H](O)[C@]1(C)O` registered an IC50 of 0.2267 µM.
In assay [1], `CC[C@H]1OC(=O)[C@H](C)[C@@H](O[C@H]2C[C@@](C)(OC)[C@@H](O)[C@H](C)O2)[C@H](C)[C@@H](O[C@@H]2O[C@H](C)C[C@H](N(C)Cc3ccc(-c4cn(CCCCCC(=O)NO)nn4)cc3)[C@H]2O)[C@](C)(OC)C[C@@H](C)C(=O)[C@H](C)[C@@H](O)[C@]1(C)O` had a 50% inhibitory concentration (IC50) of 0.037 µM. Further, the pEC50 in the assay on SK-MES-1 was 5.67; in the assay with HMEC it was < 5.00; in the assay on NCI-H69 it was 5.57; with DU-145 it was 5.53; in assay [2] it was < 5.00.
Compound `CC[C@H]1OC(=O)[C@H](C)[C@@H](O[C@H]2C[C@@](C)(OC)[C@@H](O)[C@H](C)O2)[C@H](C)[C@@H](O[C@@H]2O[C@H](C)C[C@H](N(C)Cc3ccc(-c4cn(CCCCCCCCC(=O)NO)nn4)cc3)[C@H]2O)[C@](C)(OC)C[C@@H](C)C(=O)[C@H](C)[C@@H](O)[C@]1(C)O` gave an IC50 in assay [1] of 0.1698 µM. In addition, the pEC50 with SK-MES-1 is 5.15; with HMEC, < 5.00; with NCI-H69, 5.14; with DU-145, 5.09; in assay [2], < 5.00.
Regarding `CC[C@H]1OC(=O)[C@H](C)[C@@H](O)[C@H](C)[C@@H](O[C@@H]2O[C@H](C)C[C@H](N(C)Cc3ccc(-c4cn(CCCCCC(=O)NO)nn4)cc3)[C@H]2O)[C@](C)(OC)C[C@@H](C)C(=O)[C@H](C)[C@@H](O)[C@]1(C)O`, in assay [1], the IC50 was 0.0443 µM. For the same compound, the pEC50 in the assay with SK-MES-1 is 5.71; in the assay with HMEC, < 5.00; in the assay with NCI-H69, 5.72; in the assay on DU-145 it was 5.48; in assay [2], < 5.00.
In turn, `CC[C@H]1OC(=O)[C@H](C)[C@@H](O[C@H]2C[C@@](C)(OC)[C@@H](O)[C@H](C)O2)[C@H](C)[C@@H](O[C@@H]2O[C@H](C)C[C@H](N(C)Cc3ccc(-c4cn(CCCCCCCC(=O)NO)nn4)cc3)[C@H]2O)[C@](C)(OC)C[C@@H](C)C(=O)[C@H](C)[C@@H](O)[C@]1(C)O` showed an IC50 in assay [1] of 0.0556 µM. Moreover, the pEC50 is 5.31 in the assay on SK-MES-1; < 5.00 with HMEC; 5.25 in the assay with NCI-H69; 5.16 with DU-145; < 5.00 in assay [2].
`CC[C@H]1OC(=O)[C@H](C)[C@@H](O)[C@H](C)[C@@H](O[C@@H]2O[C@H](C)C[C@H](N(C)Cc3ccc(-c4cn(CCCCCCCC(=O)NO)nn4)cc3)[C@H]2O)[C@](C)(OC)C[C@@H](C)C(=O)[C@H](C)[C@@H](O)[C@]1(C)O` returned an IC50 in assay [1] of 0.123 µM. Further, the pEC50 in the assay on SK-MES-1 was 5.35; with HMEC, < 5.00; with NCI-H69, 5.29; with DU-145, 5.24; in assay [2], < 5.00.
For `CC[C@H]1OC(=O)[C@H](C)[C@@H](O)[C@H](C)[C@@H](O[C@@H]2O[C@H](C)C[C@H](N(C)Cc3ccc(-c4cn(CCCCCCCC(=O)NO)nn4)cc3)[C@H]2O)[C@](C)(O)C[C@@H](C)CN(C)[C@H](C)[C@@H](O)[C@]1(C)O`, in assay [1], the IC50 is 0.0724 µM. Besides, the pEC50 with SK-MES-1 is 5.33; in the assay on HMEC, < 5.00; in the assay on NCI-H69 it was 5.40; with DU-145, 5.25; in assay [2], < 5.00. Further, at Histone deacetylase 8, the pIC50 was 5.17.
In turn, `CC[C@H]1OC(=O)[C@H](C)[C@@H](O[C@H]2C[C@@](C)(OC)[C@@H](O)[C@H](C)O2)[C@H](C)[C@@H](O[C@@H]2O[C@H](C)C[C@H](N(C)Cc3ccc(-c4cn(CCCCCCCCC(=O)NO)nn4)cc3)[C@H]2O)[C@](C)(O)C[C@@H](C)CN(C)[C@H](C)[C@@H](O)[C@]1(C)O` gave an IC50 in assay [1] of 0.1455 µM. Moreover, the pEC50 in the assay with SK-MES-1 is 5.12; with HMEC it was < 5.00; with NCI-H69 it was 5.07; with DU-145, < 5.00; in assay [2], < 5.00. Further, the pIC50 on Histone deacetylase 8 was 4.96.
`CC[C@H]1OC(=O)[C@H](C)[C@@H](O[C@H]2C[C@@](C)(OC)[C@@H](O)[C@H](C)O2)[C@H](C)[C@@H](O[C@@H]2O[C@H](C)C[C@H](N(C)Cc3ccc(NC(=O)CCCCCCC(=O)NO)cc3)[C@H]2O)[C@](C)(O)C[C@@H](C)CN(C)[C@H](C)[C@@H](O)[C@]1(C)O` [AZITHROMYCINARYLALKYLHYDROXAMIC ACID] yielded an IC50 in assay [1] of 0.1071 µM. In addition, the pEC50 with DU-145 was < 4.60.
Regarding `CC[C@H]1OC(=O)[C@H](C)[C@@H](O)[C@H](C)[C@@H](O[C@@H]2O[C@H](C)C[C@H](N(C)Cc3ccc(NC(=O)CCCCCCC(=O)NO)cc3)[C@H]2O)[C@](C)(O)C[C@@H](C)CN(C)[C@H](C)[C@@H](O)[C@]1(C)O` [DESCLASINOSE AZITHROMYCINARYLALKYL HYDROXAMATE], in assay [1], the IC50 worked out at 0.1098 µM. For the same compound, in the assay on DU-145, the pEC50 is > 4.60.
Compound `O=C(CCCCCCC(=O)Nc1ccccc1)NO` [VORINOSTAT] showed a pEC50 in the assay with DU-145 of 5.67.

Source of the values: ChEMBL document CHEMBL1139366, “Non-peptide macrocyclic histone deacetylase inhibitors” (J Med Chem, 2009).
